Data on eight compounds can be found in ChEMBL document CHEMBL1123539, “[p-[(Thienylcarbonyl)amino]phenoxy]propanolamines derivatives as diuretic and beta-adrenergic receptor blocking agents” (1986).

Assay [1] relates to Rattus norvegicus. The assay is described as follows: Compound was tested for oral salidiuretic activity (control/drug treatment value) in rats expressed in Na+, mequiv/6 hr at a dose of 128 mg/kg;. 207/1.364. The format is functional, Urine.
The test system of assay [2] is Rattus norvegicus. The assay is described as follows: Compound was tested for oral salidiuretic activity (control/drug treatment value) in rats expressed in Na+, mequiv/6 hr at a dose of 32 mg/kg; 0.207/0.626. It is filed as functional, Urine.
Assay [3] deals with Beta-2 adrenergic receptor (Rattus norvegicus) (UniProt P10608). Description: The compound was tested for beta-2 adrenergic receptor blocking activity in conscious rats after 1 hr.
Assay [4] concerns Rattus norvegicus. The assay is described as follows: Compound was tested for oral salidiuretic activity (control/drug treatment value) in rats expressed in Na+, mequiv/6 hr at a dose of 32 mg/kg; 0.259/0.680. The format is functional, Urine.
In assay [5] the test system is Rattus norvegicus. Description: Compound was tested for oral salidiuretic activity (control/drug treatment value) in rats expressed as urinary output. at a dose of 128 mg/kg; 6.42/15.08. It is filed as functional, Urine.
The target in assay [6] is Beta-1 adrenergic receptor (Homo sapiens) (UniProt P08588). The assay is described as follows: Compound was tested for beta-1 adrenergic receptor blocking activity in conscious rats after 1 hr. The note with it: Rattus norvegicus; target entry is the homologue from another species.
The subject of assay [7] is Rattus norvegicus. The assay is described as follows: Compound was tested for oral salidiuretic activity (control/drug treatment value) in rats expressed in Na+, mequiv/6 hr at a dose of 64 mg/kg; 0.207/0.766. The format is functional, Urine.
For assay [8], the system named is Rattus norvegicus. The assay is described as follows: Compound was tested for oral salidiuretic activity (control/drug treatment value) in rats expressed as urinary output. at a dose of 32 mg/kg at 0-4 h; 9.02/11.67. It is filed as functional, Urine.
The target of assay [9] is Beta-1 adrenergic receptor (Homo sapiens) (UniProt P08588). Description: Compound was tested for beta-1 adrenergic receptor blocking activity in dogs. To be noted: Canis lupus familiaris; target entry is the homologue from another species.
Assay [10] relates to Rattus norvegicus. Description: Compound was tested for oral salidiuretic activity (control/drug treatment value) in rats expressed as urinary output. at a dose of 32 mg/kg at 0-6 h; 9.99/13.01. The format is functional, Urine.
Assay [11] has as its system Rattus norvegicus. Description: Compound was tested for oral salidiuretic activity (control/drug treatment value) in rats expressed as urinary output. at a dose of 32 mg/kg at 0-2h; 7.42/9.64. The format is functional, Urine.
Assay [12] addresses Beta-1 adrenergic receptor (Homo sapiens) (UniProt P08588). Description: Compound was tested for beta-1 adrenergic receptor blocking activity in conscious rats after 5 hr. The note with it: Rattus norvegicus; target entry is the homologue from another species.
The subject of assay [13] is Rattus norvegicus. The assay is described as follows: Compound was tested for oral salidiuretic activity (control/drug treatment value) in rats expressed as urinary output. at a dose of 64 mg/kg; 6.42/11.25. The format is functional, Urine.
Assay [14] concerns Rattus norvegicus. Description: Compound was tested for oral salidiuretic activity (control/drug treatment value) in rats expressed in Na+, mequiv/6 hr at a dose of 16 mg/kg; 0.207/0.554. It is filed as functional, Urine.
For assay [15], the system named is Rattus norvegicus. Description: Compound was tested for oral salidiuretic activity (control/drug treatment value) in rats expressed as urinary output. at a dose of 16 mg/kg; 6.42/9. It is filed as functional, Urine.
Assay [16] relates to Rattus norvegicus. The assay is described as follows: Compound was tested for oral salidiuretic activity (control/drug treatment value) in rats expressed as urinary output. at a dose of 32 mg/kg; 6.42/9.83. The format is functional, Urine.
Assay [17] concerns the target Beta-2 adrenergic receptor (Canis lupus familiaris) (UniProt P54833). The assay is described as follows: The compound was tested for beta-2 adrenergic receptor blocking activity in dogs. In a few lines: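 In two dogs, drugs were injected via a cannulated saphenous vein, with increasing doses given every 30 min and each animal used once per substance. Isoproterenol-induced changes in diastolic arterial pressure after each dose were compared with isoproterenol control responses to calculate percent blockade. ID50 (50% inhibition) was estimated from the dose-response curve.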

The target in assay [18] is Beta-1 adrenergic receptor (Homo sapiens) (UniProt P08588). The note with it: Canis lupus familiaris.
For assay [19], the system named is Rattus norvegicus. Description: Compound was tested for oral salidiuretic activity (control/drug treatment value) in rats expressed in Na+, mequiv/6 hr at a dose of 32 mg/kg; 0.140/0.417. The format is functional, Urine.
Assay [20] deals with Rattus norvegicus. Description: Compound was tested for oral salidiuretic activity (control/drug treatment value) in rats expressed as urinary output. at a dose of 32 mg/kg; 10.33/10.08. The format is functional, Urine.
For assay [21], the target named is Beta-2 adrenergic receptor (Canis lupus familiaris) (UniProt P54833).
The test system of assay [22] is Rattus norvegicus. The assay is described as follows: Compound was tested for oral salidiuretic activity (control/drug treatment value) in rats expressed in Na+, mequiv/6 hr at a dose of 128 mg/kg; 0.163/0.133. The format is functional, Urine.
Assay [23] deals with Rattus norvegicus. The assay is described as follows: Compound was tested for oral salidiuretic activity (control/drug treatment value) in rats expressed as urinary output. at a dose of 128 mg/kg; 8.72/8.02. It is filed as functional, Urine.
Assay [24] relates to Rattus norvegicus. The assay is described as follows: Compound was tested for oral salidiuretic activity (control/drug treatment value) in rats expressed in Na+, mequiv/6 hr at a dose of 128 mg/kg; 0.186/0.179. It is filed as functional, Urine.
The test system of assay [25] is Rattus norvegicus. The assay is described as follows: Compound was tested for oral salidiuretic activity (control/drug treatment value) in rats expressed as urinary output. at a dose of 128 mg/kg; 8.42/6.25. It is filed as functional, Urine.
The subject of assay [26] is Rattus norvegicus. Description: Compound was tested for oral salidiuretic activity (control/drug treatment value) in rats expressed as urinary output. at a dose of 128 mg/kg; 7.33/10.83. It is filed as functional, Urine.
For assay [27], the system named is Rattus norvegicus. Description: Compound was tested for oral salidiuretic activity (control/drug treatment value) in rats expressed in Na+, mequiv/6 h at a dose of 128 mg/kg; 0.210/0.796. It is filed as functional, Urine.
Assay [28] has as its system Rattus norvegicus. Description: Compound was tested for oral salidiuretic activity (control/drug treatment value) in rats expressed in Na+, mequiv/6 hr at a dose of 64 mg/kg; 0.140/0.355. The format is functional, Urine.
Assay [29] has as its system Rattus norvegicus. The assay is described as follows: Compound was tested for oral salidiuretic activity (control/drug treatment value) in rats expressed as urinary output. at a dose of 64 mg/kg; 10.33/9.33. It is filed as functional, Urine.
The test system of assay [30] is Rattus norvegicus. Description: Compound was tested for oral salidiuretic activity (control/drug treatment value) in rats expressed in Na+, mequiv/6 hr at a dose of 128 mg/kg; 0.198/0.885. It is filed as functional, Urine.
Assay [31] deals with Rattus norvegicus. The assay is described as follows: Compound was tested for oral salidiuretic activity (control/drug treatment value) in rats expressed as urinary output. at a dose of 128 mg/kg; 8.17/12.83. The format is functional, Urine.
The test system of assay [32] is Rattus norvegicus. Description: Compound was tested for oral salidiuretic activity (control/drug treatment value) in rats expressed as urinary output. at a dose of 128 mg/kg; 7.67/6.97. It is filed as functional, Urine.
The test system of assay [33] is Rattus norvegicus. Description: Compound was tested for oral salidiuretic activity (control/drug treatment value) in rats expressed in Na+, mequiv/6 hr at a dose of 128 mg/kg; 0.310/0.148. It is filed as functional, Urine.

Beta-1 adrenergic receptor (Homo sapiens), sequence (P08588 whole entry, looked up): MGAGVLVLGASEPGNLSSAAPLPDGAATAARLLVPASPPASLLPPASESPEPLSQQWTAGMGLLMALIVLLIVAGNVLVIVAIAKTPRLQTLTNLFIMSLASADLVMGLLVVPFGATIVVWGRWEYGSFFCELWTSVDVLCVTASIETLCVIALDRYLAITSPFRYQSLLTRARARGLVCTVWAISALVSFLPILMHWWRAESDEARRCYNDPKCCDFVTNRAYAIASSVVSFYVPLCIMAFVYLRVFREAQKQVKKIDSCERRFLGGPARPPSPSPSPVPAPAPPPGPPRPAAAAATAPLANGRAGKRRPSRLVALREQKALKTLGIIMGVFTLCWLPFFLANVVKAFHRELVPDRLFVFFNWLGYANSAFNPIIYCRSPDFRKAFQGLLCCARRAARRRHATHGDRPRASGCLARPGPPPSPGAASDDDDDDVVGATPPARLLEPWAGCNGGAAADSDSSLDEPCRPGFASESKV
Beta-2 adrenergic receptor (Canis lupus familiaris), sequence (P54833 whole entry, looked up): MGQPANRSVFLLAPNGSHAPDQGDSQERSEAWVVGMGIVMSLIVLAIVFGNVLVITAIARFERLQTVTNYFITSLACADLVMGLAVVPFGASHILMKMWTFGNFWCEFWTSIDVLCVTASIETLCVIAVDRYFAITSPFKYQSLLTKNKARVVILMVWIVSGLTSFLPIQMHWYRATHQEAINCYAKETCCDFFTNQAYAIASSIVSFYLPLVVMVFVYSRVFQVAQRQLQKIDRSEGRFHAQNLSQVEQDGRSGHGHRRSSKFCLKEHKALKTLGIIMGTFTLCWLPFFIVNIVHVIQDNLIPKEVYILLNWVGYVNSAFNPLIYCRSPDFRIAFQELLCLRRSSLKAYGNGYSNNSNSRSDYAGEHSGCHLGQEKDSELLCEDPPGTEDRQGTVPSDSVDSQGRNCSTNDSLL
Beta-2 adrenergic receptor (Rattus norvegicus), sequence (P10608 whole entry, looked up): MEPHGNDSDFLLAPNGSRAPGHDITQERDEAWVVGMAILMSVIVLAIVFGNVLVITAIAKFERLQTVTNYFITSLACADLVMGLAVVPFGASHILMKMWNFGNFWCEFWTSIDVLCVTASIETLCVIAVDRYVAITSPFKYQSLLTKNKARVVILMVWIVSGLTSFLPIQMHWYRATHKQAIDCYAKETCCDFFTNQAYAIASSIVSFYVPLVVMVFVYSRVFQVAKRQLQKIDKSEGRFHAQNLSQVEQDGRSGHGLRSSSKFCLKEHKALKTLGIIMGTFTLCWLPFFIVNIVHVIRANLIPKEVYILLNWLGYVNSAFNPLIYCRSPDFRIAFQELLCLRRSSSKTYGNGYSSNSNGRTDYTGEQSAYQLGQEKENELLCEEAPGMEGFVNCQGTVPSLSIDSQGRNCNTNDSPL

In the case of `CCOC(=O)c1cc(NC(=O)c2cccs2)ccc1OCC(O)CNC(C)(C)C` (stereo not drawn) [TIENOXOLOL], the Activity amounted to 0.207 in the assay on Rattus norvegicus [1]; 0.207 in the assay with Rattus norvegicus [2]; 0.259 in the assay on Rattus norvegicus [4]; 6.42 mL in the assay on Rattus norvegicus [5]; 0.207 in the assay on Rattus norvegicus [7]; 9.02 mL in the assay with Rattus norvegicus [8]. Besides, the Activity with Rattus norvegicus [10] stood at 9.99 mL; in the assay on Rattus norvegicus [11], 7.42 mL; in the assay on Rattus norvegicus [14], 0.207. The results for the ED50 in assay [3], in [6] and in assay [12] were 0.00133 mg/kg, 0.00176 mg/kg and 0.00179 mg/kg, respectively. Moreover, the ID50 in assay [9] was 0.065 mg/kg; in assay [17], > 1 mg/kg. Further, the treated urinary output in the assay with Rattus norvegicus [13] amounted to 11.2 mL; in the assay with Rattus norvegicus [15], 9 mL; in the assay on Rattus norvegicus [16] it was 9.83 mL.
As to `CC(C)NCC(O)COc1ccc(NC(=O)c2cccs2)cc1Cl` (stereo not drawn), the ID50 was 0.17 mg/kg in assay [18] and > 1 mg/kg in assay [21]. Besides, the Activity turned out to be 0.14 in the assay with Rattus norvegicus [19] and 10.33 mL with Rattus norvegicus [20].
For the compound `CCOC(=O)c1cc(NC(=O)Cc2ccsc2)ccc1OCC(O)CNC(C)C` (stereo not drawn), the values for the ID50 in assay [18] and in assay [21] were 0.02 mg/kg and > 1 mg/kg, respectively. Moreover, the Activity in the assay on Rattus norvegicus [22] was 0.163; in the assay on Rattus norvegicus [23], 8.72 mL.
For `CCOC(=O)c1cc(NC(=O)Cc2cccs2)ccc1OCC(O)CNC(C)(C)C` (stereo not drawn), the ID50 in assay [18] was determined as 0.004 mg/kg; in [21], 0.6 mg/kg. Further, the figures for the Activity with Rattus norvegicus [24] and with Rattus norvegicus [25] were 0.186 and 8.42 mL, respectively.
Regarding `CCCOC(=O)c1cc(NC(=O)c2cccs2)ccc1OCC(O)CNC(C)C` (stereo not drawn), the Activity turned out to be 7.33 mL in the assay with Rattus norvegicus [26] and 0.21 in the assay with Rattus norvegicus [27].
On to `CC(C)(C)NCC(O)COc1ccc(NC(=O)c2cccs2)cc1Cl` (stereo not drawn), for which the ID50 in [18] worked out at 0.014 mg/kg; in [21] it was 0.4 mg/kg. Besides, the values for the Activity in the assay with Rattus norvegicus [28] and in the assay with Rattus norvegicus [29] were 0.14 and 10.33 mL, respectively.
As to `COC(=O)c1cc(NC(=O)c2cccs2)ccc1OCC(O)CNC(C)C` (stereo not drawn), the results for the ID50 in assay [18] and in assay [21] were 0.25 mg/kg and > 1 mg/kg, respectively. For the same compound, the Activity in the assay with Rattus norvegicus [30] amounted to 0.198; in the assay with Rattus norvegicus [31], 8.17 mL.
Turning to `CC(C)(C)NCC(O)COc1ccc(NC(=O)c2cccs2)cc1C(N)=O` (stereo not drawn), the ID50 in assay [18] was 0.12 mg/kg; in assay [21], > 1 mg/kg. Moreover, the Activity worked out at 7.67 mL with Rattus norvegicus [32] and 0.301 in the assay with Rattus norvegicus [33].
